Results from ChEMBL document CHEMBL1143280, “Discovery and optimization of imidazo[1,2-a]pyridine inhibitors of insulin-like growth factor-1 receptor (IGF-1R)” (Bioorg Med Chem Lett, 2009).

What was measured:
[1] = target: T1, Insulin-like growth factor 1 receptor (Homo sapiens, UniProt P08069); assay: Inhibition of GST-tagged IGF1R (957-1367) expressed in baculovirus by time-resolved fluorescence assay
[2] = target: T1, Insulin-like growth factor 1 receptor; assay: Inhibition of human IGF1R autophosphorylation in transfected mouse NIH3T3 cells; format: cell-based
Mus musculus [3] = assay: Dose normalized AUC (0 to 6 hrs) in po dosed mouse; format: ADME, organism-based; design: time < 6 hr, route oral; conditions: in vivo
Procedure, shortened: (§1)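 Oral dosing in mice; dose-normalized AUC in ng h/mL/(mg/kg) calculated over 0–6 h.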

[4] = target: Mitogen-activated protein kinase 14 (Homo sapiens, UniProt Q16539); assay: Inhibition of p38alpha
Sequence of Mitogen-activated protein kinase 14 (Q16539 whole entry): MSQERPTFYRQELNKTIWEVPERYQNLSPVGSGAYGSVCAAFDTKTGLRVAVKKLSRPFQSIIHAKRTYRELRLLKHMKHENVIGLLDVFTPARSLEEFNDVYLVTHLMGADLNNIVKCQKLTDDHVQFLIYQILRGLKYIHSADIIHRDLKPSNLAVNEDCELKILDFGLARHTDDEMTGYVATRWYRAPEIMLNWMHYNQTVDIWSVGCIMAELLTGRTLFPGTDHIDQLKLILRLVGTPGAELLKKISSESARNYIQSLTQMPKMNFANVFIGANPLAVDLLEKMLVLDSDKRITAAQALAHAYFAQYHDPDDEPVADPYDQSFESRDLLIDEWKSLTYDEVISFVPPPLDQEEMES

[5] = target: Serine/threonine-protein kinase B-raf (Homo sapiens, UniProt P15056, V600E); assay: Inhibition of B-raf V600E mutant
Sequence of Serine/threonine-protein kinase B-raf (P15056 2-766 V600E limits assumed): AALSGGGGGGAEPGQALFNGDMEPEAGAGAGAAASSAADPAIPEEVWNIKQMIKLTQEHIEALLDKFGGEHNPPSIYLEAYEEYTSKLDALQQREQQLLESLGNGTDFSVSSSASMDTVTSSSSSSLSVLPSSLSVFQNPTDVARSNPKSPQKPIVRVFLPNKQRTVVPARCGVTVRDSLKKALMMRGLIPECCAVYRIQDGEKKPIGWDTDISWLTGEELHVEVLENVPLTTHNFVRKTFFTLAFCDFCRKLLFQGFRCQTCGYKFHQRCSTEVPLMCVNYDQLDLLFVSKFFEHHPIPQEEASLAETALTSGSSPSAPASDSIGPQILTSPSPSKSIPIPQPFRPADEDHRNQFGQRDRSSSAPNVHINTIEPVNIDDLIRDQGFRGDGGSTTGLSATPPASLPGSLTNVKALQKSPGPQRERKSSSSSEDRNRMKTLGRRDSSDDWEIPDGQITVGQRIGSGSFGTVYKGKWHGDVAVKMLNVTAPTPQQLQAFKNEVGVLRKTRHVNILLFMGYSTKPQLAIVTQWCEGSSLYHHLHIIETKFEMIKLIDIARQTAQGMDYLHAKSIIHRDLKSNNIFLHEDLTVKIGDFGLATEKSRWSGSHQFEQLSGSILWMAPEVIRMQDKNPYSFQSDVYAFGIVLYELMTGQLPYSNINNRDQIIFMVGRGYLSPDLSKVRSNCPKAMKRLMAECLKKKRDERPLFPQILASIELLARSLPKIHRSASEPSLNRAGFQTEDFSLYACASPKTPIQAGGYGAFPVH

Aurora kinase A = target: T2, Aurora kinase A (Homo sapiens, UniProt O14965); assay: Inhibition of Aurora A
T2 sequence (O14965 whole entry): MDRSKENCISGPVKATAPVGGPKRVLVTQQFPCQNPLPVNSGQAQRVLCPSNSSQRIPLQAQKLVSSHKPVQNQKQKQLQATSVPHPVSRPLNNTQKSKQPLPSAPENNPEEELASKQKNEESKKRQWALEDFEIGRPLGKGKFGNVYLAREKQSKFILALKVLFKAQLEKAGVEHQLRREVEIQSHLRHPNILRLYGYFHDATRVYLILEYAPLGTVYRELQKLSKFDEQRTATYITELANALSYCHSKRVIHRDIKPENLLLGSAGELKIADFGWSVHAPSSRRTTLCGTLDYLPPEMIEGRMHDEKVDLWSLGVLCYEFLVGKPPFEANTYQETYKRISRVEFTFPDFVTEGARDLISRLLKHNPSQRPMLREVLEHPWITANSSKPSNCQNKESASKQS

[6] = target: Epidermal growth factor receptor (Homo sapiens, UniProt P00533); assay: Inhibition of EGFR
Sequence of Epidermal growth factor receptor (P00533 whole entry): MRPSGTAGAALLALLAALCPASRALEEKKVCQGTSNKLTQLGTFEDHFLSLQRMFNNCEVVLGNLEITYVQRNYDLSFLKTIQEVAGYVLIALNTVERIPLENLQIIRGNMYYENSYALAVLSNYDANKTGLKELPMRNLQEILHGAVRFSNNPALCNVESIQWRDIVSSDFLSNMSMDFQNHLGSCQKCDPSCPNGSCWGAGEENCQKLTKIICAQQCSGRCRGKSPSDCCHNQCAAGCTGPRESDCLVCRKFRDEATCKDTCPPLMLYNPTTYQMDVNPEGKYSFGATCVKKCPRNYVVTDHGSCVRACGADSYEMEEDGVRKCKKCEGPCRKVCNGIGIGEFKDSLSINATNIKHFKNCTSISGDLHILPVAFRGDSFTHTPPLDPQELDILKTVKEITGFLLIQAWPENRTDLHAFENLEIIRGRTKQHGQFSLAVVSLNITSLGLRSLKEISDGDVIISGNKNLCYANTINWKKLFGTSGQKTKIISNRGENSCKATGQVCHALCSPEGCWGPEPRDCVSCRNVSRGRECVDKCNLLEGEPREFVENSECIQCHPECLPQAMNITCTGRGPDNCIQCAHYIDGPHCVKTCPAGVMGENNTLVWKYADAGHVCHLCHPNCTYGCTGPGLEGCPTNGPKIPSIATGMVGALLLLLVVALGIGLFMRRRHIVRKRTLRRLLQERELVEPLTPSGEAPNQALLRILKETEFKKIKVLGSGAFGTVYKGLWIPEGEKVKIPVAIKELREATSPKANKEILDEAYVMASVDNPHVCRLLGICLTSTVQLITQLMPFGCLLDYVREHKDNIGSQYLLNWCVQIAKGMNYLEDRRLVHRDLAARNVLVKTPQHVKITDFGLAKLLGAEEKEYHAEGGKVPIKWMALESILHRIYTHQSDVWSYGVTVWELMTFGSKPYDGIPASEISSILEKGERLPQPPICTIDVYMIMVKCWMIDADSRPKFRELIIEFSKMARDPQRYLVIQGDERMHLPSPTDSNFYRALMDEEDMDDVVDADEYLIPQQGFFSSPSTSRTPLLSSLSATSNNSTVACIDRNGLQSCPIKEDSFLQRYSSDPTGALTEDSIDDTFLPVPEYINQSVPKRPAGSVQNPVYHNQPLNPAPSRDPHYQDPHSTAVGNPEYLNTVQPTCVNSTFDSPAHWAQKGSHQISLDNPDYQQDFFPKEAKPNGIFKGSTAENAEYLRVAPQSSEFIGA

[7] = target: Receptor tyrosine-protein kinase erbB-4 (Homo sapiens, UniProt Q15303); assay: Inhibition of ErbB4
[8] = target: Receptor tyrosine-protein kinase erbB-2 (Homo sapiens, UniProt P04626); assay: Inhibition of ErbB2
Insulin receptor [9] = target: T3, Insulin receptor (Homo sapiens, UniProt P06213); assay: Inhibition of GST-tagged insulin receptor expressed in baculovirus by time-resolved fluorescence assay
Procedure, shortened: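 GST-tagged IR intracellular domain (aa 979–1382), baculovirus-expressed, activated at 2.7 µM with 2 mM ATP in 50 mM Hepes pH 7.5, 10 mM MgCl2, BSA. Phosphopeptide by TRF with streptavidin-allophycocyanin and Eu-anti-phosphotyrosine. n ≥ 2.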

[10] = target: Tyrosine-protein kinase Lck (Homo sapiens, UniProt P06239); assay: Inhibition of LCK
Sequence of Tyrosine-protein kinase Lck (P06239 whole entry): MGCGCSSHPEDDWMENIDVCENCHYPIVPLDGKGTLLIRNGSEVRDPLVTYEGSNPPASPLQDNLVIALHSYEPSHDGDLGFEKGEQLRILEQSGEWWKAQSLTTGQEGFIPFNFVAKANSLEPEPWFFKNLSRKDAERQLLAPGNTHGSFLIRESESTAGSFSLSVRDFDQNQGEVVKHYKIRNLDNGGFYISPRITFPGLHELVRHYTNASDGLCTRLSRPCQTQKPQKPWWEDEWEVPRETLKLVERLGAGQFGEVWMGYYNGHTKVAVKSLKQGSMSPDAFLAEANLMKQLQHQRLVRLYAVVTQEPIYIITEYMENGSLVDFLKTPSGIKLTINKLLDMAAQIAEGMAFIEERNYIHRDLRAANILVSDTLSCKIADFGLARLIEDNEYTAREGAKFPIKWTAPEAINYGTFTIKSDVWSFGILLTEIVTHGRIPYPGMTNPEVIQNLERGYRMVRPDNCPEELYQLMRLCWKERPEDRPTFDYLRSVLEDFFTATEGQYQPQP

Aurora kinase B = Aurora kinase B (Homo sapiens, UniProt Q96GD4); assay: Inhibition of Aurora B
Sequence of Aurora kinase B (Q96GD4 whole entry): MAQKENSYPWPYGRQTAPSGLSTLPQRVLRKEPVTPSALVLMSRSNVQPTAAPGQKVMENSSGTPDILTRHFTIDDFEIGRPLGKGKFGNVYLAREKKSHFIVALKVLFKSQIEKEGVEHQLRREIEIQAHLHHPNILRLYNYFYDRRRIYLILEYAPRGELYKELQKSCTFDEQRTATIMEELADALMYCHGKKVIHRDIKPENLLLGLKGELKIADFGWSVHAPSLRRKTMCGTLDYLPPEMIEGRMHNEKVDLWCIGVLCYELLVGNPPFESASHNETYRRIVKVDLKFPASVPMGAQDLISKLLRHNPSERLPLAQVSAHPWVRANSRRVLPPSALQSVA

Canis familiaris [11] = assay: Dose normalized AUC in Beagle dog at 7.2 mg/kg, po; format: ADME, organism-based, Canis lupus familiaris; design: dose 7.2 mg/kg, route oral; conditions: in vivo
Procedure, shortened: (§2)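 Compound given as solution in 1.0% DMSO, 20% Captisol in saline (IV) or water (PO); dog PO given as partial suspension. IV doses 0.6–1.3 mg/kg, PO 2.1–7.2 mg/kg by species. Male Sprague–Dawley rats, male beagle dogs, male cynomolgus monkeys. Data over 0–24 h; dose-normalized AUC as ng h/mL/(mg/kg).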

COLO 205 = assay: Antiproliferative activity against human COLO205 cells after 72 hrs by Celltiter assay; format: functional, cell-based; conditions: COLO 205, 72 h
Procedure, shortened: (§3)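 Cells seeded in 96-well dishes and incubated overnight at 37 °C, then exposed to a range of inhibitor concentrations for 72 h. Proliferation read by CellTiter-Glo luminescence per manufacturer's protocol. IC50 from 4-parameter curve fit.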

HFF = assay: Antiproliferative activity against HFF cells after 72 hrs by Celltiter assay; format: cell-based; conditions: Homo sapiens; procedure, shortened: as §3
[12] = target: T1, Insulin-like growth factor 1 receptor; assay: Binding affinity to IGF1R by liquid scintillation counting; conditions: read-out: Ki(app)
Procedure, shortened: (§4)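 Activated IGF-1R or IR kinase domains (pre-activated at 500 nM with 1 mM ATP for 30 min in pH 7.2 Hepes/MgCl2/BSA buffer with phosphatase inhibitors) were used at 0.5 nM final. Enzyme and ATP were pre-incubated with inhibitor for 6 h. […] Product was filter-captured and scintillation-counted. IC50 was converted to apparent Ki by Cheng–Prusoff.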

Canis familiaris [13] = assay: Volume of distribution at steady state in Beagle dog at 7.2 mg/kg, po; format: ADME, organism-based, Canis lupus familiaris; design: dose 7.2 mg/kg, route oral; conditions: in vivo; procedure, shortened: as §2
[14] = Clearance in Sprague-Dawley rat at 3 mg/kg, po; format: ADME, organism-based; design: dose 3 mg/kg, route oral; conditions: in vivo; procedure, shortened: as §2
Cynomolgus monkey [15] = assay: Dose normalized AUC in cynomolgus monkey at 2.1 mg/kg, po; format: ADME, organism-based, Macaca fascicularis; design: dose 2.1 mg/kg, route oral; conditions: in vivo; procedure, shortened: as §2
Insulin receptor [16] = target: T3, Insulin receptor; assay: Inhibition of human insulin receptor autophosphorylation in transfected mouse NIH3T3 cells; format: cell-based
Procedure, shortened: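 NIH-3T3 cells expressing human IR were grown on collagen-coated plates for 24 h, then given inhibitor or DMSO. After 2 h they were stimulated with bovine insulin for 15 min and lysed in RIPA. Lysates were captured overnight at 4 °C on anti-IRβ plates. Phospho-IR was detected by Eu-phosphotyrosine antibody time-resolved fluorescence (340/615 nm), and total IR by anti-IR. IC50 was taken from the phospho/total ratio curves.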

[17] = Antiproliferative activity against human NCI-H929 cells after 72 hrs by Celltiter assay; format: functional, cell-based; conditions: NCI-H929, 72 h; procedure, shortened: as §3
[18] = Oral bioavailability in Beagle dog at 7.2 mg/kg; format: ADME, organism-based, Canis lupus familiaris; conditions: in vivo; procedure, shortened: as §2
[19] = Oral bioavailability in cynomolgus monkey at 2.1 mg/kg; format: ADME, organism-based, Macaca fascicularis; conditions: in vivo; procedure, shortened: as §2
Insulin receptor [20] = target: T3, Insulin receptor; assay: Binding affinity to insulin receptor by liquid scintillation counting; conditions: read-out: Ki(app); procedure, shortened: as §4
Rattus norvegicus [21] = assay: Volume of distribution at steady state in Sprague-Dawley rat at 3 mg/kg, po; format: ADME, organism-based; design: dose 3 mg/kg, route oral; conditions: in vivo; procedure, shortened: as §2
A549 = assay: Antiproliferative activity against human A549 cells after 72 hrs by Celltiter assay; format: functional, cell-based; conditions: A549, 72 h; procedure, shortened: as §3
[22] = Clearance in Beagle dog at 7.2 mg/kg, po; format: ADME, organism-based, Canis lupus familiaris; design: dose 7.2 mg/kg, route oral; conditions: in vivo; procedure, shortened: as §2
[23] = Antiproliferative activity against human SK-ES cells after 72 hrs by Celltiter assay; format: functional, cell-based; procedure, shortened: as §3
LP-1 = assay: Antiproliferative activity against human LP-1 cells after 72 hrs by Celltiter assay; format: functional, cell-based; conditions: LP-1, 72 h; procedure, shortened: as §3
Rattus norvegicus [24] = assay: Dose normalized AUC in Sprague-Dawley rat at 3 mg/kg, po; format: ADME, organism-based; design: dose 3 mg/kg, route oral; conditions: in vivo; procedure, shortened: as §2
[25] = Oral bioavailability in Sprague-Dawley rat at 3 mg/kg; format: ADME, organism-based; conditions: in vivo; procedure, shortened: as §2
Cynomolgus monkey [26] = assay: Volume of distribution at steady state in cynomolgus monkey at 2.1 mg/kg, po; format: ADME, organism-based, Macaca fascicularis; design: dose 2.1 mg/kg, route oral; conditions: in vivo; procedure, shortened: as §2
[27] = Antiproliferative activity against human TC71 cells after 72 hrs by Celltiter assay; format: functional, cell-based; conditions: TC-71, 72 h; procedure, shortened: as §3
[28] = Clearance in cynomolgus monkey at 2.1 mg/kg, po; format: ADME, organism-based, Macaca fascicularis; design: dose 2.1 mg/kg, route oral; conditions: in vivo; procedure, shortened: as §2
[29] = Clearance in po dosed mouse; format: ADME, organism-based; conditions: in vivo
Mus musculus [30] = assay: Dose normalized AUC (0 to 6 hrs) in mouse at 7.3 mg/kg, po; format: ADME, organism-based; design: time < 6 hr, dose 7.3 mg/kg, route oral; conditions: in vivo; procedure, shortened: as §1

T1 sequence (P08069 31-736 limits assumed): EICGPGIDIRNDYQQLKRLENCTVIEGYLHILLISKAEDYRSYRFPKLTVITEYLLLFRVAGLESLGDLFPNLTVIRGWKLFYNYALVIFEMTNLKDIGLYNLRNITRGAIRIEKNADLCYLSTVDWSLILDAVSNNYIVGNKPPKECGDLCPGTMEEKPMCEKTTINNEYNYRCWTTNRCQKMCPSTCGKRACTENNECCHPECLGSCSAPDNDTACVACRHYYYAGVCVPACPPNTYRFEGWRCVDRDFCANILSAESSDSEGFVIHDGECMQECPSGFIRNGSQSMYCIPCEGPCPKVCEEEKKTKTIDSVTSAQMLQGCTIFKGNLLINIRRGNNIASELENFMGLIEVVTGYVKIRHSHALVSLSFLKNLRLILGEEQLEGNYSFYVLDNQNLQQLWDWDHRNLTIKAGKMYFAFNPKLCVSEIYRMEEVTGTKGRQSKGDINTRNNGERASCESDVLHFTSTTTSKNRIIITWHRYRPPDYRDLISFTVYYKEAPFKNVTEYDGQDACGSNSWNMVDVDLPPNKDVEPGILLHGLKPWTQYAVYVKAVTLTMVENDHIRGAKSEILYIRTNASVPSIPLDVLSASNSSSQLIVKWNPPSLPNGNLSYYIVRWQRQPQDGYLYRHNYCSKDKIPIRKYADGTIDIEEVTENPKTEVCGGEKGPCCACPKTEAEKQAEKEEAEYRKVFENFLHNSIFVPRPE
T1 sequence (P08069 741-1367 limits assumed): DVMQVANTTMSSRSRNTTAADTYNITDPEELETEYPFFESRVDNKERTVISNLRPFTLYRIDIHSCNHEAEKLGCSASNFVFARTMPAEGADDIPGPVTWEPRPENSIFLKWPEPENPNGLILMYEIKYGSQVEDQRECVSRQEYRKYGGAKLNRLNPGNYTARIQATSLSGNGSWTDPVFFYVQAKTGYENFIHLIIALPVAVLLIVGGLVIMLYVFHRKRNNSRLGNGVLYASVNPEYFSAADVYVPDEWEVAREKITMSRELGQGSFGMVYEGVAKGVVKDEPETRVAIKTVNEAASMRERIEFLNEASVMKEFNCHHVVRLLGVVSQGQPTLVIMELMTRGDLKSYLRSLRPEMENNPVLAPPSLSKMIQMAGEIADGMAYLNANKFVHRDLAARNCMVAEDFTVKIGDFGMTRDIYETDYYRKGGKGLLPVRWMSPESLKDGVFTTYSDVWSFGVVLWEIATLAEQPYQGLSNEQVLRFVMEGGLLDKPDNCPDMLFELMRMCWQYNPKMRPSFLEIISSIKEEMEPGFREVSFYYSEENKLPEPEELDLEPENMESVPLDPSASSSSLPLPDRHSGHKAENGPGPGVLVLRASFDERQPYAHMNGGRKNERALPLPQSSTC

COc1cc(N2CCC(N3CCN(C(C)=O)CC3)CC2)ccc1Nc1nccc(-c2c(-c3cccc(C(=O)Nc4c(F)cccc4F)c3)nc3ccccn23)n1
IC50 [1]: 3 nM | IC50 [2]: 65 nM | AUC (Mus musculus [3]): 216 ng·h/mL

CN(C)CCOc1cccc(Nc2nccc(-c3c(-c4cccc(C(=O)Nc5c(F)cccc5F)c4)nc4ccccn34)n2)c1
IC50 [1]: 1 nM | IC50 [2]: 177 nM

CCc1cc(Nc2nccc(-c3c(-c4cccc(C(=O)Nc5c(F)cccc5F)c4)nc4ccccn34)n2)c(OC)cc1N1CCC(N2CCN(S(C)(=O)=O)CC2)CC1
IC50 [4]: 1800 nM | IC50 [5]: 320 nM | IC50 (Aurora kinase A): > 9500 nM | IC50 [6]: 22 nM | IC50 [1]: 7 nM | IC50 [7]: 140 nM | IC50 [8]: 54 nM | IC50 (Insulin receptor [9]): 7 nM | IC50 [10]: 710 nM | IC50 (Aurora kinase B): 1300 nM

COc1cc(N2CCC(N3CCN(C)CC3)CC2)ccc1Nc1nccc(-c2c(-c3cccc(C(=O)Nc4c(F)cccc4F)c3)nc3ccccn23)n1
IC50 [1]: 2 nM | IC50 [2]: 28 nM | AUC (Mus musculus [3]): 203 ng·h/mL

O=C(Nc1c(F)cccc1F)c1cccc(-c2nc3ccccn3c2-c2ccnc(Nc3ccc(N4CCC(N5CCCCC5)CC4)cc3)n2)c1
IC50 [1]: 2 nM | IC50 [2]: 87 nM

COc1cc(N2CCC(N3C[C@@H](C)O[C@@H](C)C3)CC2)ccc1Nc1nccc(-c2c(-c3cccc(C(=O)Nc4c(F)cccc4F)c3)nc3ccccn23)n1
IC50 [1]: 4 nM | IC50 [2]: 68 nM | AUC (Mus musculus [3]): 549 ng·h/mL

CCc1cc(Nc2nccc(-c3c(-c4ccc(OC)c(C(=O)Nc5c(F)cccc5F)c4)nc4ccccn34)n2)c(OC)cc1N1CCC(N2CCN(S(C)(=O)=O)CC2)CC1
AUC (Canis familiaris [11]): 870 ng·h/mL | IC50 (COLO 205): 124 nM | IC50 (HFF): > 20000 nM | IC50 [4]: 11000 nM | Ki [12]: 1.6 nM | Vdss (Canis familiaris [13]): 4.7 L/kg | CL/F [14]: 5.8 mL/min/kg | IC50 [5]: > 2000 nM | AUC (Cynomolgus monkey [15]): 1070 ng·h/mL | IC50 (Insulin receptor [16]): 19 nM | IC50 (Aurora kinase A): > 1500 nM | IC50 [17]: 81 nM | bioavailability [18]: 47% | bioavailability [19]: 97% | IC50 [6]: > 10000 nM | IC50 [1]: 27 nM | Ki (Insulin receptor [20]): 1.3 nM | IC50 [7]: > 25000 nM | IC50 [8]: > 10000 nM | Vdss (Rattus norvegicus [21]): 7.5 L/kg | IC50 (A549): > 20000 nM | CL/F [22]: 8.7 mL/min/kg | IC50 (Insulin receptor [9]): 25 nM | IC50 [23]: 61 nM | IC50 (LP-1): 104 nM | AUC (Rattus norvegicus [24]): 1220 ng·h/mL | bioavailability [25]: 63% | Vdss (Cynomolgus monkey [26]): 9.8 L/kg | IC50 [2]: 22 nM | IC50 [10]: > 3000 nM | IC50 [27]: 35 nM | CL/F [28]: 13.9 mL/min/kg | IC50 (Aurora kinase B): 4500 nM

COc1cc(N2CCC(N3CCCC3)CC2)ccc1Nc1nccc(-c2c(-c3cccc(C(=O)Nc4c(F)cccc4F)c3)nc3ccccn23)n1
IC50 [1]: 2 nM | IC50 [2]: 38 nM | AUC (Mus musculus [3]): 121 ng·h/mL

COc1cc(N2CCC(N3CCOCC3)CC2)ccc1Nc1nccc(-c2c(-c3cccc(C(=O)Nc4c(F)cccc4F)c3)nc3ccccn23)n1
IC50 [1]: 2 nM | IC50 [2]: 41 nM | AUC (Mus musculus [3]): 276 ng·h/mL

COc1cc(N2CCC(N3CCCCC3)CC2)ccc1Nc1nccc(-c2c(-c3cccc(C(=O)Nc4c(F)cccc4F)c3)nc3ccccn23)n1
CL/F [29]: 13.4 mL/min/kg | AUC (Mus musculus [30]): 239 ng·h/mL | IC50 [1]: 2 nM | IC50 [2]: 38 nM

COc1cc(N2CCC(N3CCN(S(C)(=O)=O)CC3)CC2)ccc1Nc1nccc(-c2c(-c3cccc(C(=O)Nc4c(F)cccc4F)c3)nc3ccccn23)n1
IC50 [4]: 440 nM | Ki [12]: 5.2 nM | IC50 [5]: 80 nM | CL/F [29]: 13.6 mL/min/kg | IC50 (Aurora kinase A): 1600 nM | IC50 [6]: 57 nM | IC50 [1]: 5 nM | Ki (Insulin receptor [20]): 2.2 nM | IC50 [7]: 74 nM | IC50 [8]: 72 nM | IC50 (Insulin receptor [9]): 5 nM | IC50 [2]: 36 nM | IC50 [10]: 1200 nM | IC50 (Aurora kinase B): 200 nM | AUC (Mus musculus [3]): 1060 ng·h/mL

COc1cc(N2CCC(N3CC[C@@H](F)C3)CC2)ccc1Nc1nccc(-c2c(-c3cccc(C(=O)Nc4c(F)cccc4F)c3)nc3ccccn23)n1
IC50 [1]: 2 nM | IC50 [2]: 40 nM | AUC (Mus musculus [3]): 494 ng·h/mL
